How the values were obtained:
[1] = Cytotoxicity against mouse […] cells after 48 hrs by MTT assay; format: cell-based
Outline: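 J774 macrophages in DMEM (4 mM L-glutamine, 10% heat-inactivated FBS) were seeded at 1 × 10^5 cells/well and grown for 48 h at 37 °C, 5% CO2. They were then exposed to compounds at 25–400 µM for 48 h. MTT (0.1 mg/mL final) was added for 3 h, formazan was dissolved in DMSO/glycine buffer pH 10.5, and absorbance was read at 560 nm to give an IC50.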

HT-29 [2] = test: Inhibition of TNFalpha-induced NF-kappaB activation expressed in human HT-29 cells coexpressing hrGFP at 400 uM after 24 hrs by propidium iodide staining-based flow cytometric analysis relative to control; format: cell-based
Outline: (§1)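 HT-29 cells stably expressing NF-κB-driven hrGFP given compound (DMSO <0.5%) for 2 h at the maximum non-cytotoxic concentration, then TNF-α at 3 ng/mL final for 18–24 h. Cells trypsinised and stained with propidium iodide; 5000 events gated on FSC/SSC. The %GFP-positive among PI-excluding live cells is normalised to TNF-α/DMSO control, ± SD.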

HT-29 [3] = test: Pro-inflammatory activity in NFkappaB-GFP transfected human HT-29 cells at 25 to 400 uM after 24 hrs by propidium iodide staining-based flow cytometric analysis; format: ADME, cell-based; details: ht-29, 24 h
Outline: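 Reporter HT-29-NF-κB-hrGFP cells given compound alone, without TNF-α, for 18–24 h at 37 °C after the same 2 h pre-incubation. GFP-positive live (propidium iodide-excluding) cells counted by flow cytometry; IL-8 in supernatant measured by bead-based flow cytometry.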

[4] = Cytotoxicity against human HT-29 cells expressing NF-kappaB-hrGFP assessed as highest non-cytotoxic dose for 100% cell survival after 24 hrs by MTT assay; format: cell-based; details: read-out: Activity
Outline: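 HT-29 cells stably carrying pNF-κB-hrGFP, seeded at 0.5 × 10^6/mL in DMEM with 10% FBS, grown 24 h at 37 °C, 5% CO2. Compounds added in DMSO (<0.5% v/v final) at 12.5–400 µM for 24 h. Viability by MTT reduction (2 h), formazan dissolved in DMSO/glycine buffer, read at 560 nm.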

HT-29 [5] = test: Inhibition of NF-kappaB activation expressed in human HT-29 cells assessed as inhibition of TNFalpha-stimulated IL8 release at 400 uM after 24 hrs by flow cytometric analysis relative to control; format: cell-based
Outline: (§2)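 Reporter HT-29-NF-κB-hrGFP cells pretreated 2 h with compound (DMSO <0.5%) at the highest concentration with 100% survival, then stimulated with TNF-α (3 ng/mL final) for 18–24 h at 37 °C. IL-8 in clarified supernatant measured by flow cytometric bead assay (500 events). Expressed as % of TNF-α/DMSO control ± SD; thalidomide as reference.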

HT-29 [6] = test: Inhibition of NF-kappaB activation expressed in human HT-29 cells assessed as inhibition of TNFalpha-stimulated IL8 release at 100 uM after 24 hrs by flow cytometric analysis relative to control; format: cell-based; outline: as §2
Mus musculus [7] = test: Analgesic activity in albino mouse assessed as inhibition of acetic acid-induced abdominal constriction at 100 umol/kg, po administered 1 hr before acetic acid challenge measured after 60 mins relative to control; format: functional; details: Abdomen
Outline: (§3)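 Albino mice of both sexes (18–23 g) were dosed orally as a suspension in 5% arabic gum in saline, with vehicle controls. After 1 h they received 0.6% acetic acid ip (0.1 mL/10 g). Constrictions were counted for 20 min starting 10 min after injection. Data are % inhibition vs vehicle, mean ± SEM, Student t-test.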

Glycine max = test: Inhibition of soybean lipoxygenase using arachidonic acid as substrate at 50 uM
Outline: (§4)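 Soybean 15-lipoxygenase kit assay, arachidonic acid substrate, H2O2 as lipoxygenating agent in 0.1 M Tris-HCl pH 7.4. Single-point screen at 50 µM. IC50 found by varying concentration over 10–100 µM. Quercetin at 4 µM as positive control; duplicate means; Student t-test.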

Rattus norvegicus = test: Antiinflammatory activity in albino rat assessed as inhibition of carrageenan-induced paw edema at 100 umol/kg, po administered 1 hr before carrageenan challenge measured after 3 hrs by plethysmometric analysis relative to control; format: functional
Outline: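 Albino rats of both sexes (150–200 g) were dosed orally as a suspension in 1% Tween 80 in saline, with vehicle controls. After 1 h, 0.1 mL 1% carrageenan or saline was injected subplantar. Paw volume was read by glass plethysmometer at 3 h. Edema = carrageenan-paw minus saline-paw volume; % inhibition vs vehicle; Student t-test.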

HT-29 [8] = test: Inhibition of TNFalpha-induced NF-kappaB activation expressed in human HT-29 cells coexpressing hrGFP at 100 uM after 24 hrs by propidium iodide staining-based flow cytometric analysis relative to control; format: cell-based; outline: as §1
[9] = Inhibition of soybean lipoxygenase using arachidonic acid as substrate; parameters: species or system Glycine max; outline: as §4
[10] = Induction of NO release in 0.1 M Tris-HCl and 0.1 mM DTPA at pH 8.3 measured for 20 mins in presence of cysteine; format: physicochemical; details: buffer, pH 8.3, 20 min
Outline: (§5)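 Electrochemical NO detection with an ISO-NOP sensor. Compounds in DMSO added to 0.1 M Tris-HCl, 0.1 mM DTPA at pH 7.4 or 8.3. Cysteine (300 or 100 µM) added and NO recorded for 20 min at 25 or 37 °C; compound:Cys ratio 1:1 at 25 °C, with 3:1 and 37 °C runs also made.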

HT-29 [11] = test: Inhibition of NF-kappaB activation expressed in human HT-29 cells assessed as inhibition of TNFalpha-stimulated IL8 release at 50 uM after 24 hrs by flow cytometric analysis relative to control; format: cell-based; outline: as §2
HT-29 [12] = test: Inhibition of TNF-alpha-induced NFkappaB activation expressed in human HT-29 cells coexpressing hrGFP at 50 uM after 24 hrs by propidium iodide staining-based flow cytometric analysis relative to control; format: cell-based; outline: as §1
[13] = Induction of NO release in 0.1 M Tris-HCl and 0.1 mM DTPA at pH 7.4 measured for 20 mins in presence of cysteine; format: physicochemical; details: buffer, pH 7.4, 20 min; outline: as §5
Mus musculus [14] = test: Analgesic activity in albino mouse assessed as inhibition of acetic acid-induced abdominal constriction at 100 umol/kg, po administered 1 hr before acetic acid challenge measured after 30 mins relative to control; format: functional; details: Abdomen; outline: as §3

Row | SMILES | IC50 [1] | NF-kappaB activity (GFP-positive cells), % of TNF-alpha control (HT-29 [2]) | Activity (HT-29 [3]) | MNTC at 24 h [4] | inhibition (HT-29 [5]) | inhibition (HT-29 [6]) | inhibition in vivo at 100 µmol/kg (Mus musculus [7]) | inhibition (Glycine max) | inhibition in vivo at 100 µmol/kg (Rattus norvegicus) | NF-kappaB activity (% of TNF-alpha control) (HT-29 [8]) | IC50 [9] | Activity [10] | inhibition (HT-29 [11]) | NF-kappaB activation (% of TNF-alpha control) (HT-29 [12]) | Activity [13] | inhibition in vivo at 100 µmol/kg (Mus musculus [14])
1 | O=C(N/N=C/c1c(-c2ccccc2)no[n+]1[O-])c1cnn(-c2ccccc2)c1 | 42 µM | 105% | Non-toxic | 400 µM | – | – | – | – | – | – | – | – | – | – | – | –
2 | Cc1nc2ccccn2c1C(=O)N/N=C/c1no[n+]([O-])c1C | > 400 µM | 120% | Non-toxic | 400 µM | 77% | – | – | – | – | – | – | – | – | – | – | –
3 | Cc1c(C(=O)N/N=C/c2ccc(Br)cc2)no[n+]1[O-] | 162 µM | – | Non-toxic | 100 µM | – | 61% | 23% | 0% | 0% | 126% | – | – | – | – | – | –
4 | Cc1c(C(=O)N/N=C/c2ccc3c(c2)OCO3)no[n+]1[O-] | > 400 µM | – | Non-toxic | 100 µM | – | 98% | – | – | – | 97% | – | – | – | – | – | –
5 | Cc1c(C(=O)N/N=C/c2ccc3no[n+]([O-])c3c2)no[n+]1[O-] | > 400 µM | 121% | Non-toxic | 400 µM | 68% | – | – | – | – | – | – | – | – | – | – | –
6 | Cc1c(C(=O)N/N=C/c2ccc([N+](=O)[O-])o2)no[n+]1[O-] | 96 µM | – | Non-toxic | 100 µM | – | 48% | 13% | – | 14% | 136% | – | – | – | – | – | –
7 | O=C(N/N=C/c1ccc2no[n+]([O-])c2c1)c1ccc2c(c1)OCO2 | 141 µM | 87% | Non-toxic | 400 µM | 64% | – | – | 55% | – | – | 50 µM | 0 nM/min | – | – | – | –
8 | Cc1c(/C=N/NC(=O)c2cnn(-c3ccccc3)c2)no[n+]1[O-] (mixture of isomers) | 295 µM | – | Non-toxic | 100 µM | – | – | – | 0% | – | 80% | – | – | – | – | – | –
9 | Cc1nc2ccccn2c1C(=O)N/N=C/c1ccc2no[n+]([O-])c2c1 | > 400 µM | 104% | Non-toxic | 400 µM | 76% | – | – | – | – | – | – | – | – | – | – | –
10 | O=C(O)c1ccc(/C=N/NC(=O)c2c(-c3ccccc3)no[n+]2[O-])cc1 | > 300 µM | – | Non-toxic | 50 µM | – | – | – | 53% | – | – | 50 µM | 0 nM/min | 114% | 115% | – | –
11 | COc1ccc(/C=N/NC(=O)c2no[n+]([O-])c2C)cc1O | > 400 µM | 117% | Non-toxic | 400 µM | 59% | – | – | 58% | – | – | – | – | – | – | – | –
12 | Cc1c(C(=O)N/N=C/c2ccc(C(F)(F)F)cc2)no[n+]1[O-] | > 400 µM | 55% | Non-toxic | 400 µM | – | – | – | 55% | – | – | 50 µM | – | – | – | – | –
13 | Cc1nc2ccccn2c1C(=O)NN | > 400 µM | – | Non-toxic | 50 µM | – | – | – | – | – | – | – | – | – | 111% | – | –
14 | Cc1c(C(=O)N/N=C/c2ccc([N+](=O)[O-])s2)no[n+]1[O-] | 68 µM | – | Non-toxic | 100 µM | – | – | – | – | – | 111% | – | – | – | – | – | –
15 | COc1cc(/C=N/NC(=O)c2no[n+]([O-])c2C)ccc1O | > 400 µM | – | Non-toxic | 100 µM | – | 77% | – | 1% | – | 149% | – | 0 nM/min | – | – | – | –
16 | Cc1c(/C=N/NC(=O)c2ccc3c(c2)OCO3)no[n+]1[O-] | 132 µM | 102% | Non-toxic | 400 µM | 106% | – | – | – | – | – | – | – | – | – | – | –
17 | Cc1c(C(=O)N/N=C/c2c(-c3ccccc3)no[n+]2[O-])no[n+]1[O-] | > 400 µM | – | Non-toxic | 100 µM | – | 77% | – | – | – | 122% | – | – | – | – | – | –
18 | Cc1c(C(=O)N/N=C/c2cccs2)no[n+]1[O-] | > 400 µM | – | Non-toxic | 100 µM | – | 75% | 14% | 10% | 0% | 122% | > 100 µM | – | – | – | – | –
19 | Cc1c(/C=N/NC(=O)c2no[n+]([O-])c2C)no[n+]1[O-] | > 400 µM | – | Non-toxic | 100 µM | – | 65% | 14% | 55% | 10% | 127% | 50 µM | – | – | – | – | –
20 | Cc1c(C(=O)N/N=C/c2ccco2)no[n+]1[O-] | > 400 µM | – | Non-toxic | 100 µM | – | 82% | – | 0% | – | 99% | – | – | – | – | – | –
21 | Cc1nc2ccccn2c1C(=O)N/N=C/c1c(-c2ccccc2)no[n+]1[O-] | 56 µM | 32% | Non-toxic | 400 µM | 38% | – | 14% | 0% | 18% | – | – | 0 nM/min | – | – | 0 nM/min | 2%
22 | NNC(=O)c1ccc2c(c1)OCO2 | > 400 µM | – | Non-toxic | 50 µM | – | – | – | – | – | – | – | – | – | 118% | – | –
23 | O=C(N/N=C/c1ccc2no[n+]([O-])c2c1)c1cnn(-c2ccccc2)c1 | 37 µM | – | Non-toxic | – | – | – | – | – | – | – | – | – | – | – | – | –
24 | COc1ccc(/C=N/NC(=O)c2no[n+]([O-])c2C)cc1OC | > 400 µM | 120% | Non-toxic | 400 µM | 68% | – | 17% | 0% | 4% | – | – | – | – | – | – | –

Source: ChEMBL document CHEMBL1955718, “Discovery of new orally effective analgesic and anti-inflammatory hybrid furoxanyl N-acylhydrazone derivatives” (Bioorg Med Chem, 2012)
